In ChEMBL document CHEMBL1155944 (J Med Chem, 2008):

How the values were obtained:
Rattus norvegicus [1] = species on record: Rattus norvegicus; test: Displacement of [3H]Muscimol from GABAA alpha-1-alpha-5 receptor in Sprague-Dawley rat brain cortex membrane at 100 uM
How it was run: (§1)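 Well-washed membranes from adult male Sprague-Dawley rat cortex or cerebellum (50–200 μg protein). Incubated 60 min on ice in 50 mM Tris/citrate, pH 7.3, with 6 nM [3H]muscimol and test compound. […] Filtered and counted by scintillation. IC50 and pseudo-Hill coefficient obtained by nonlinear regression.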

[2] = target: GABA A receptor alpha-5/beta-3/gamma-2 (Rattus norvegicus) (UniProt P18508+P19969+P63079); test: Intrinsic activity at recombinant rat GABAA alpha-5-beta-3-gamma-2 receptor expressed in HEK293 cells assessed as induction of current at 1 mM by whole-cell patch-clamp technique relative to GABA; assay type: cell-based
How it was run: (§2)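 Rat αiβ3γ2S receptors transiently expressed in HEK293 cells, with EGFP marking transfected cells, recorded 2 days after transfection. Whole-cell patch clamp in HEPES saline, pH 7.35. Drug applied alone at 1, 10, 100 and 1000 μM. […] Data from at least four cells.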

[3] = Agonist activity at rat GABAA alpha-1R66C-beta-2 receptor mutant expressed in Xenopus laevis oocytes assessed as inhibition of GABA-induced current at -60 mV at 10 mM in presence of 2 mM 2-sulfonatoethyl methanethiosulfonate by Two-Electrode voltage clamp method; assay type: functional, Oocyte; design: scale not given: the % may be the effect or the level left
[4] = target: Gamma-aminobutyric acid receptor subunit alpha-1 (Rattus norvegicus) (UniProt P62813); test: Agonist activity at rat wild type GABAA alpha-1-beta-2 receptor expressed in Xenopus laevis oocytes as inhibition of GABA-induced current at -60 mV at 1 mM by Two-Electrode voltage clamp method; assay type: functional, cell-based; design: scale not given: the % may be the effect or the level left; details: Oocyte
How it was run: (§3)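 Xenopus oocytes injected with rat α1 (wt or cysteine mutant) plus β2 mRNA, kept 2–10 days at 17 °C. Two-electrode voltage clamp at −60 mV, room temperature, Ca2+-free frog Ringer, pH 7.5.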

[5] = target: Gamma-aminobutyric acid receptor subunit alpha-6 (Rattus norvegicus) (UniProt P30191); test: Displacement of [3H]Muscimol from GABAAalpha6 receptor in Sprague-Dawley rat brain cerebellum membrane at 100 uM; assay type: tissue-based; how it was run: as §1
[6] = Agonist activity at rat GABAA alpha-1S68C-beta-2 receptor mutant expressed in Xenopus laevis oocytes as inhibition of GABA-induced current at -60 mV by Two-Electrode voltage clamp method in presence of picrotoxinin; assay type: functional, cell-based; details: Oocyte
[7] = target: T1, Gamma-aminobutyric acid receptor subunit alpha-1 (Rattus norvegicus, UniProt P62813+P63138); test: Agonist activity at rat wild type GABAA alpha-1-beta-2 receptor expressed in Xenopus laevis oocytes as inhibition of GABA-induced current at -60 mV by Two-Electrode voltage clamp method in presence of picrotoxinin; assay type: functional, cell-based, Oocyte
[8] = target: T2, GABA A receptor alpha-2/beta-2/gamma-2 (Rattus norvegicus) (UniProt P18508+P23576+P63138); test: Antagonist activity at recombinant rat GABAA alpha-2-beta-3-gamma-2 receptor expressed in HEK293 cells assessed as inhibition of GABA-induced current at 1 uM by whole-cell patch-clamp technique; assay type: functional, cell-based; design: scale not given: the % may be the effect or the level left
How it was run: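 HEK293 cells transiently transfected by calcium phosphate with rat αi, β3, γ2S and EGFP cDNAs, recorded 2 days later. Whole-cell patch clamp in HEPES saline, pH 7.35. […] Response expressed relative to the GABA-alone current. Data from at least four cells.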

[9] = Agonist activity at rat GABAA alpha-1F64C-beta-2 receptor mutant expressed in Xenopus laevis oocytes assessed as reduction of GABA-induced current at -60 mV at 10 mM by Two-Electrode voltage clamp method in presence of 10 uM 2-sulfonatoethyl methanethiosulfonate; assay type: functional, Oocyte; design: scale not given: the % may be the effect or the level left
[10] = target: Gamma-aminobutyric acid receptor subunit alpha-6 (Rattus norvegicus) (UniProt P30191); test: (§4) Displacement of [3H]Muscimol from GABAAalpha6 receptor in Sprague-Dawley rat brain cerebellum membrane; assay type: tissue-based; how it was run: as §1
[11] = target: Gamma-aminobutyric acid receptor subunit alpha-6 (Rattus norvegicus, UniProt P30191); test: as §4; assay type: tissue-based; how it was run: as §1
[12] = Agonist activity at rat GABAA alpha-1R66C-beta-2 receptor mutant expressed in Xenopus laevis oocytes assessed as reduction of GABA-induced current at -60 mV at 30 mM by Two-Electrode voltage clamp method in presence of 5.5 mM GABA; assay type: functional, Oocyte; design: scale not given: the % may be the effect or the level left
How it was run: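 α1R66Cβ2 oocytes, two-electrode voltage clamp at −60 mV. […] Then 10 mM MTSES (12 s) and 10 mM DTT (20 s) were applied. Reaction rate fitted monoexponentially against cumulative application time.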

[13] = Agonist activity at rat GABAA alpha-1S68C-beta-2 receptor mutant expressed in Xenopus laevis oocytes at -60 mV at 30 mM by Two-Electrode voltage clamp method; assay type: functional, Oocyte
How it was run: (§5)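 Rat α1β2 receptors (wt or cysteine mutant) expressed in Xenopus oocytes. Two-electrode voltage clamp at −60 mV, room temperature, Ca2+-free frog Ringer, pH 7.5. Increasing test concentrations applied alone. Currents normalized to the maximal GABA-induced current. Some dose-response curves had only two trials.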

[14] = Agonist activity at rat GABAA alpha-1F64C-beta-2 receptor mutant expressed in Xenopus laevis oocytes at -60 mV by Two-Electrode voltage clamp method; assay type: functional, cell-based; details: Oocyte
[15] = Agonist activity at rat GABAA alpha-1S68C-beta-2 receptor mutant expressed in Xenopus laevis oocytes assessed as reduction of GABA-induced current at -60 mV at 10 mM by Two-Electrode voltage clamp method in presence of 450 uM 2-sulfonatoethyl methanethiosulfonate; assay type: functional, Oocyte; design: scale not given: the % may be the effect or the level left
Rattus norvegicus [16] = species on record: Rattus norvegicus; test: Displacement of [3H]Muscimol from GABAA alpha-1-alpha-5 receptor in Sprague-Dawley rat brain cortex membrane at 1 mM; how it was run: as §1
[17] = Agonist activity at rat GABAA alpha-1S68C-beta-2 receptor mutant expressed in Xenopus laevis oocytes at -60 mV by Two-Electrode voltage clamp method; assay type: functional, cell-based; details: Oocyte
[18] = Agonist activity at rat GABAA alpha-1S68C-beta-2 receptor mutant expressed in Xenopus laevis oocytes as inhibition of GABA-induced current at -60 mV at 1 mM by Two-Electrode voltage clamp method; assay type: functional, Oocyte; design: scale not given: the % may be the effect or the level left; how it was run: as §3
[19] = target: Gamma-aminobutyric acid receptor subunit alpha-6 (Rattus norvegicus) (UniProt P30191); test: Displacement of [3H]Muscimol from GABAAalpha6 receptor in Sprague-Dawley rat brain cerebellum membrane at 1 mM; assay type: tissue-based; how it was run: as §1
[20] = target: Gamma-aminobutyric acid receptor subunit alpha-1 (Rattus norvegicus) (UniProt P62813); test: Agonist activity at rat wild type GABAA alpha-1-beta-2 receptor expressed in Xenopus laevis oocytes at -60 mV at 30 mM by Two-Electrode voltage clamp method; assay type: functional, cell-based; details: Oocyte; how it was run: as §5
[21] = target: T1, Gamma-aminobutyric acid receptor subunit alpha-1; test: Agonist activity at rat wild type GABAA alpha-1-beta-2 receptor expressed in Xenopus laevis oocytes at -60 mV by Two-Electrode voltage clamp method; assay type: functional, cell-based, Oocyte
[22] = Agonist activity at rat GABAA alpha-1F64C-beta-2 receptor mutant expressed in Xenopus laevis oocytes assessed as inhibition of GABA-induced current at -60 mV by Two-Electrode voltage clamp method in presence of picrotoxinin; assay type: functional, cell-based; details: Oocyte
[23] = target: Gamma-aminobutyric acid receptor subunit alpha-1 (Rattus norvegicus) (UniProt P62813); test: Agonist activity at rat wild type GABAA alpha-1-beta-2 receptor expressed in Xenopus laevis oocytes assessed as inhibition of drug-induced current at -60 mV at 10 mM in presence of 100 uM picrotoxinin by Two-Electrode voltage clamp method; assay type: functional, cell-based; design: scale not given: the % may be the effect or the level left; details: Oocyte
How it was run: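 Oocytes expressing rat α1β2, two-electrode voltage clamp at −60 mV. Several 10 mM test pulses applied, then washout. 100 μM picrotoxinin applied, immediately followed by co-application of 10 mM drug plus 100 μM picrotoxinin, and the current recorded.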

[24] = Agonist activity at rat GABAA alpha-1F64C-beta-2 receptor mutant expressed in Xenopus laevis oocytes assessed as inhibition of GABA-induced current at -60 mV at 1 mM by Two-Electrode voltage clamp method; assay type: functional, Oocyte; design: scale not given: the % may be the effect or the level left; how it was run: as §3
[25] = target: Gamma-aminobutyric acid receptor subunit alpha-3 (Rattus norvegicus) (UniProt P20236); test: Intrinsic activity at recombinant rat GABAA alpha-3-beta-3-gamma-2 receptor expressed in HEK293 cells assessed as induction of current at 1 mM by whole-cell patch-clamp technique relative to GABA; assay type: cell-based; how it was run: as §2
[26] = target: T2, GABA A receptor alpha-2/beta-2/gamma-2 (Rattus norvegicus); test: Intrinsic activity at recombinant rat GABAA alpha-2-beta-3-gamma-2 receptor expressed in HEK293 cells assessed as induction of current at 1 mM by whole-cell patch-clamp technique relative to GABA; assay type: cell-based; how it was run: as §2
[27] = Agonist activity at rat GABAA alpha-1F64C-beta-2 receptor mutant expressed in Xenopus laevis oocytes at -60 mV at 30 mM by Two-Electrode voltage clamp method; assay type: functional, Oocyte; how it was run: as §5
Rattus norvegicus [28] = species on record: Rattus norvegicus; test: (§6) Displacement of [3H]Muscimol from GABAA alpha-1-alpha-5 receptor in Sprague-Dawley rat brain cortex membrane; how it was run: as §1
[29] = target: Gamma-aminobutyric acid receptor subunit alpha-4 (Rattus norvegicus, UniProt P18508+P28471+P63079); test: Agonist activity at rat recombinant GABAA alpha-4-beta-3-gamma-2 receptor expressed in HEK293 cells assessed as normalization of GABA-induced current by whole cell patch-clamp technique; assay type: functional, cell-based
How it was run: (§7)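 HEK293 cells transiently co-transfected (calcium phosphate) with rat αi, β3 and γ2S cDNAs plus EGFP marker; recorded 2 days later by whole-cell patch clamp in HEPES saline pH 7.35.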

[30] = target: Gamma-aminobutyric acid receptor subunit alpha-4 (Rattus norvegicus) (UniProt P28471); test: Intrinsic activity at recombinant rat GABAA alpha-4-beta-3-gamma-2 receptor expressed in HEK293 cells assessed as induction of current at 1 mM by whole-cell patch-clamp technique relative to GABA; assay type: cell-based; how it was run: as §2
[31] = target: GABA A receptor alpha-5/beta-3/gamma-2 (Rattus norvegicus, UniProt P18508+P19969+P63079); test: Agonist activity at rat recombinant GABAA alpha-5-beta-3-gamma-2 receptor expressed in HEK293 cells assessed as normalization of GABA-induced current by whole cell patch-clamp technique; assay type: functional, cell-based; how it was run: as §7
[32] = target: Gamma-aminobutyric acid receptor subunit alpha-6 (Rattus norvegicus) (UniProt P30191); test: Intrinsic activity at recombinant rat GABAA alpha-6-beta-3-gamma-2 receptor expressed in HEK293 cells assessed as induction of current at 1 mM by whole-cell patch-clamp technique relative to GABA; assay type: cell-based; how it was run: as §2
[33] = target: Gamma-aminobutyric acid receptor subunit alpha-6 (Rattus norvegicus, UniProt P18508+P30191+P63079); test: Agonist activity at rat recombinant GABAA alpha-6-beta-3-gamma-2 receptor expressed in HEK293 cells assessed as normalization of GABA-induced current by whole cell patch-clamp technique; assay type: functional, cell-based
How it was run: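 HEK293 cells transiently transfected by calcium phosphate with rat α6 (2 μg), β3 (0.4 μg) and γ2S (0.3 μg) cDNAs plus 1 μg EGFP vector per plate. Whole-cell patch clamp was done 2 days later on EGFP-positive cells in HEPES saline at pH 7.35. Compound was applied alone by fast perfusion at 1, 10, 100 and 1000 μM.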

[34] = target: Gamma-aminobutyric acid receptor subunit alpha-3 (Rattus norvegicus, UniProt P18508+P20236+P63079); test: Agonist activity at rat recombinant GABAA alpha-3-beta-3-gamma-2 receptor expressed in HEK293 cells assessed as normalization of GABA-induced current by whole cell patch-clamp technique; assay type: functional, cell-based; how it was run: as §7
[35] = as §6; how it was run: as §1
[36] = target: GABA-A receptor; alpha-1/beta-2/gamma-2 (Rattus norvegicus) (UniProt P18508+P62813+P63138); test: Intrinsic activity at recombinant rat GABAA alpha-1-beta-3-gamma-2 receptor expressed in HEK293 cells assessed as induction of current at 1 mM by whole-cell patch-clamp technique relative to GABA; assay type: cell-based; how it was run: as §2

Sequence of Gamma-aminobutyric acid receptor subunit alpha-6 (Rattus norvegicus) (P30191 whole entry): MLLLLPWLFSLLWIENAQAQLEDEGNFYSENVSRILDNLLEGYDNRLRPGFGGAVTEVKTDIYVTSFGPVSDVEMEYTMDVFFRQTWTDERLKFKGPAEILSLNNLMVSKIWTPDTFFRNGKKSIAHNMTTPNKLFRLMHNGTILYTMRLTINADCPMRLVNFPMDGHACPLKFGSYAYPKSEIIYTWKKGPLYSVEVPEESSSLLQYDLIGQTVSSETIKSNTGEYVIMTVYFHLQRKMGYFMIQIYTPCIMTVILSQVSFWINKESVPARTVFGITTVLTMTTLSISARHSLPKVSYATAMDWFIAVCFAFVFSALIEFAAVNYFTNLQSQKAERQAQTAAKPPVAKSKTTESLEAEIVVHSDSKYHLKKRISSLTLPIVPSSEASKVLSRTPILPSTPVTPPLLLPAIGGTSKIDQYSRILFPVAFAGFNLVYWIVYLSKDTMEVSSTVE
Sequence of Gamma-aminobutyric acid receptor subunit alpha-1 (Rattus norvegicus) (P62813 whole entry): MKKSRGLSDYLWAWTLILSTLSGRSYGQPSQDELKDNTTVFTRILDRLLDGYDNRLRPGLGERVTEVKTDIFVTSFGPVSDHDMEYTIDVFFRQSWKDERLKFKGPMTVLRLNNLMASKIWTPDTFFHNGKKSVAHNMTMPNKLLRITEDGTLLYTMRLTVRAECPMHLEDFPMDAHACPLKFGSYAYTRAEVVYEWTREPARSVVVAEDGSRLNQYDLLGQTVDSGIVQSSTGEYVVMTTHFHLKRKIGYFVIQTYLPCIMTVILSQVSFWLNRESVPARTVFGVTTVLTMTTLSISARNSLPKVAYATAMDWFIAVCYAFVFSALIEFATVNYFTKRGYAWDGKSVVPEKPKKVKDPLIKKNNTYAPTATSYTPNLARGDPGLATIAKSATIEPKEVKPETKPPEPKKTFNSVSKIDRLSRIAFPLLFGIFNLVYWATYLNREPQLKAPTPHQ
Sequence of Gamma-aminobutyric acid receptor subunit alpha-3 (Rattus norvegicus) (P20236 whole entry): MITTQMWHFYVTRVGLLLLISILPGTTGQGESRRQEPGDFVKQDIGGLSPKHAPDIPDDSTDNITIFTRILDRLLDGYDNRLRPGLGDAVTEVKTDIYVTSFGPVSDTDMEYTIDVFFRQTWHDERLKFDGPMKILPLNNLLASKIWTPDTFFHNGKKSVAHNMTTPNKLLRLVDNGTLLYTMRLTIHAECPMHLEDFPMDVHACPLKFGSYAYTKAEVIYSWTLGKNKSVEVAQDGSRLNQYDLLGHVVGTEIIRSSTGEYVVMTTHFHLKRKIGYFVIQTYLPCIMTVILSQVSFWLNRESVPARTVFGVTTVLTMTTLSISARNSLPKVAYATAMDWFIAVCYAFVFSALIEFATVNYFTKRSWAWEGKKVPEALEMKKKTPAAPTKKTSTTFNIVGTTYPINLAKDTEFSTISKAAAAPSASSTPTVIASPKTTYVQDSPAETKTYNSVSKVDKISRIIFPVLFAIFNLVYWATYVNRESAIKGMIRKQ
Sequence of Gamma-aminobutyric acid receptor subunit alpha-6 (Rattus norvegicus, UniProt P30191) (P30191 whole entry): as the sequence (P30191 whole entry) above
T1 sequence (P62813 whole entry, one chain of several): as the sequence (P62813 whole entry) above
Sequence of Gamma-aminobutyric acid receptor subunit alpha-3 (P20236 whole entry, one chain of several): as the sequence (P20236 whole entry) above
Sequence of Gamma-aminobutyric acid receptor subunit alpha-4 (Rattus norvegicus) (P28471 whole entry): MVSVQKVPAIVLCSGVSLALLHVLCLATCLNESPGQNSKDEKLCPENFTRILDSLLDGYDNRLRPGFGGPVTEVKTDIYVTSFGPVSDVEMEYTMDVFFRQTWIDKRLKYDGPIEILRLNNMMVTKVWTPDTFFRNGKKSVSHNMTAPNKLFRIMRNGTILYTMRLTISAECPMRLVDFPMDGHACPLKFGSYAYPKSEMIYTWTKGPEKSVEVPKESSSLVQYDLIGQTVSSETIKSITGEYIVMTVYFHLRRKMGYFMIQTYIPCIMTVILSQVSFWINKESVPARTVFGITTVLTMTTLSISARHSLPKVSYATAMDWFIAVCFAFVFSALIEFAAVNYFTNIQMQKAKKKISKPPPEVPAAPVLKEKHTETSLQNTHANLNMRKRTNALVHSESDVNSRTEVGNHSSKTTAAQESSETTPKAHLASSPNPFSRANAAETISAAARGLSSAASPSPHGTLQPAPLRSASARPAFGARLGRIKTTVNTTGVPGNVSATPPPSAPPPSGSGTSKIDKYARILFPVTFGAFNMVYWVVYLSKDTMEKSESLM
Sequence of Gamma-aminobutyric acid receptor subunit alpha-4 (P28471 whole entry, one chain of several): as the sequence (P28471 whole entry) above
Sequence of Gamma-aminobutyric acid receptor subunit alpha-6 (Rattus norvegicus, UniProt P18508+P30191+P63079) (P30191 whole entry, the tested form may be a part, one chain of several): as the sequence (P30191 whole entry) above
Sequence of GABA A receptor alpha-5/beta-3/gamma-2 (P18508 whole entry): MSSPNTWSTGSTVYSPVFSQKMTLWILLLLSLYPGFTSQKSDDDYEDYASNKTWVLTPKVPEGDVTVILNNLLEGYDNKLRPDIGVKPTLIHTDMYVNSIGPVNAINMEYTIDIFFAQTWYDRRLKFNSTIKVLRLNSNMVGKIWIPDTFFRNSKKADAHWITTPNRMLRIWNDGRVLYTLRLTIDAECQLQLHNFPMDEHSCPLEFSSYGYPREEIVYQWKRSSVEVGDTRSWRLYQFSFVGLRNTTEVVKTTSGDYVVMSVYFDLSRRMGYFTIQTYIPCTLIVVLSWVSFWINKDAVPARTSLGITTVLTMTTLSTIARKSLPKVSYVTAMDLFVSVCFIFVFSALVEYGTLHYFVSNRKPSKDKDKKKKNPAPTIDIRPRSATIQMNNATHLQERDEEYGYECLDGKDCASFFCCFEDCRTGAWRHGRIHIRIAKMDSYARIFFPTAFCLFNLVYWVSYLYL
Sequence of GABA A receptor alpha-5/beta-3/gamma-2 (P19969 whole entry): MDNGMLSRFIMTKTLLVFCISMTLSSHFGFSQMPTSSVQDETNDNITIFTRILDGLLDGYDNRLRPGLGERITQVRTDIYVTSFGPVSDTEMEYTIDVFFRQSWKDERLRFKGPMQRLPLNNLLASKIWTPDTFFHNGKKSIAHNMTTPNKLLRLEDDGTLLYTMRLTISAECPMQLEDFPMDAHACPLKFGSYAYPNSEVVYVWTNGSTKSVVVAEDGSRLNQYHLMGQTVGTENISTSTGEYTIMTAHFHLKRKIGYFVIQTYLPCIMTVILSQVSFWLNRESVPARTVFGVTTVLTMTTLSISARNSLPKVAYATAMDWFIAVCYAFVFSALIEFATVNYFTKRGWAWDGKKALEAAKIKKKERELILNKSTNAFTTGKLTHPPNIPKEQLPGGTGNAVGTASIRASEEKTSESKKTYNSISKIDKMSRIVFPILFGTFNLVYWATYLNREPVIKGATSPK
Sequence of GABA A receptor alpha-5/beta-3/gamma-2 (P63079 whole entry): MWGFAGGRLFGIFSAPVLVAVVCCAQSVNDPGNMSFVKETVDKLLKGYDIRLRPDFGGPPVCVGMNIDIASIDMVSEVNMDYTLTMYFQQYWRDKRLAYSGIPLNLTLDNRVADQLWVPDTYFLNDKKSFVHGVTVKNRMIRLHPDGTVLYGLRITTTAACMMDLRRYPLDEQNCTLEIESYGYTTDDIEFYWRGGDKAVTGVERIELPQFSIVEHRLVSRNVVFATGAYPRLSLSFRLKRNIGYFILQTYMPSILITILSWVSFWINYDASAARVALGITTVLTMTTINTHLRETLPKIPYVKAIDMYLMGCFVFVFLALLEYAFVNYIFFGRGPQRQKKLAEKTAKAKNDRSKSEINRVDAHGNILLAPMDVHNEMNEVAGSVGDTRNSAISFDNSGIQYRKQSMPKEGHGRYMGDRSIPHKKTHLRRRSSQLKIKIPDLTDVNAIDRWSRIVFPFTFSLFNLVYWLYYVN

## Cl.Sc1nnc(C2CCNCC2)o1
Rattus norvegicus [1]
  inhibition: 68%
[2]
  Activity: 48%
[3]
  Activity: 77%
[4]
  Activity: 6.8%
[5]
  inhibition: 64%
[6]
  IC50: 46 µM
[7]
  IC50: 59 µM
[8]
  Activity: 39%
[9]
  Activity: 47%
[10]
  logIC50: 1.82
[11]
  IC50: 66 µM
[12]
  Activity: 68%
[13]
  Activity: 17%
[14]
  EC50: 5500 µM
[15]
  Activity: 40%
Rattus norvegicus [16]
  inhibition: 94%
[17]
  EC50: 10000 µM
[18]
  Activity: 3%
[19]
  inhibition: 91%
[20]
  Activity: 20%
[21]
  EC50: 9500 µM
[22]
  IC50: 56 µM
[23]
  Activity: 80%
[24]
  Activity: 9%
[25]
  Activity: 13%
[26]
  Activity: 23%
[27]
  Activity: 60%
Rattus norvegicus [28]
  logIC50: 1.67

## NCc1nnc(O)o1
Rattus norvegicus [1]
  inhibition: 99%
[2]
  Activity: 0.95
[5]
  inhibition: 97%
[29]
  EC50: 128 µM
[30]
  Activity: 0.97
[31]
  EC50: 137 µM
[10]
  logIC50: 0.048
[11]
  IC50: 1.1 µM
[32]
  Activity: 1.03
Rattus norvegicus [16]
  inhibition: 104%
[33]
  EC50: 30 µM
[19]
  inhibition: 102%
[34]
  EC50: 2300 µM
[25]
  Activity: 0.59
[26]
  Activity: 0.88
[35]
  IC50: 1.4 µM
Rattus norvegicus [28]
  logIC50: 0.139
[36]
  Activity: 0.93
